From ChEMBL document CHEMBL4732088, “Identification and optimization of piperlongumine analogues as potential antioxidant and anti-inflammatory agents via activation of Nrf2” (Eur J Med Chem, 2021)
Active and inactive are the calls of the source. The calls are words filed in the database; no cut-off is given here.

Assays:
PC-12 [1] = assay: Neuroprotective activity against H2O2-induced cell damage in rat PC12 cells assessed as cell viability at 20 uM after 24 hrs by MTT assay (reference value: 46 +/- 4.12 %); format: functional; conditions: read-out: Activity
PC-12 [2] = assay: Neuroprotective activity against 6-OHDA-induced cell damage in rat PC12 cells assessed as cell viability at 20 uM after 24 hrs by MTT assay (reference value: 45.23 +/- 4.37 %); format: functional; conditions: for viability at 20 µM: read-out: Activity
PC-12 [3] = assay: Neuroprotective activity against H2O2-induced cell damage in rat PC12 cells at 20 uM after 24 hrs by MTT assay; format: functional, cell-based
PC-12 [4] = assay: Neuroprotective activity against 6-OHDA-induced cell damage in rat PC12 cells at 20 uM after 24 hrs by MTT assay; format: functional, cell-based
PC-12 [5] = assay: Cytotoxicity against rat PC12 cells at 50 uM by MTT assay; format: cell-based; conditions: pc-12, 50 µM
Summary of the method: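 Rat PC12 cells exposed to compounds at 50 μM; viability by MTT assay.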

PC-12 [6] = assay: Upregulation of Nrf2 expression in rat PC12 cells at 20 uM after 24 hrs by Western blot analysis; format: functional, cell-based
Summary of the method: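 Rat PC12 cells exposed to compound for 24 h. Nrf2 protein detected by western blot. Mean ± SD, n = 3.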

| SMILES | viability at 20 µM (PC-12 [1]) | viability at 20 µM (PC-12 [2]) | other results |
| --- | --- | --- | --- |
| O=C(CCc1ccc(F)cc1)N1CCNC1=O | 53.6% | 56.3% | – |
| O=C(/C=C/c1ccc(F)cc1)N1CCN(C(=O)c2ccccc2)C1=O | 63.3% | 60.3% | – |
| O=C(/C=C/c1ccccc1)N1CCNC1=O | – | – | Activity (PC-12 [2]): Active; Activity (PC-12 [3]): Active; Activity (PC-12 [4]): Active |
| O=C(/C=C/c1cccs1)N1CCNC1=O | 65.2% | 64.2% | – |
| CC(C)(C)C(=O)N1CCN(C(=O)/C=C/c2ccc(C(F)(F)F)cc2)C1=O | 72.5% | 71.1% | – |
| CC(C)(C)C(=O)N1CCN(C(=O)/C=C/c2cccc(Cl)c2)C1=O | 69.2% | 68.3% | – |
| O=C(/C=C/c1ccc(F)cc1)N1CCN(C(=O)N2CCCCC2)C1=O | 72.8% | 72.1% | – |
| O=C(/C=C/c1ccc(F)cc1)N1CCN(C(=O)CCCl)C1=O | 43.2% | 37.1% | Activity (PC-12 [5]): Toxic |
| COc1cc(/C=C/C(=O)N2CCC=CC2=O)cc(OC)c1OC [PIPLARTINE] | – | – | Activity (PC-12 [5]): Toxic |
| N#Cc1ccc(C(=O)N2CCN(C(=O)/C=C/c3ccc(F)cc3)C2=O)cc1 | 55.1% | 52.3% | Activity (PC-12 [5]): Toxic |
| C=C(C)C(=O)N1CCN(C(=O)/C=C/c2ccc(F)cc2)C1=O | 38% | 30.2% | Activity (PC-12 [5]): Toxic |
| CC(C)(C)C(=O)N1CCN(C(=O)/C=C/c2ccncc2)C1=O | 71.1% | 69.6% | – |
| CN(C)C(=O)N1CCN(C(=O)/C=C/c2ccc(F)cc2)C1=O | 73.8% | 71.3% | – |
| CC(C)(C)C(=O)N1CCN(C(=O)/C=C/c2ccc(F)cc2)C1=O | 73.6% | 72.2% | – |
| CCN(C)C(=O)N1CCN(C(=O)CCc2ccc(F)cc2)C1=O | 59.5% | 62.5% | – |
| CC(C)(C)C(=O)N1CCN(C(=O)/C=C/c2ccccc2F)C1=O | 72.4% | 72.3% | – |
| O=C(/C=C/c1ccco1)N1CCNC1=O | 64.1% | 60% | – |
| CC(C)(C)C(=O)N1CCN(C(=O)/C=C/c2ccccc2)C1=O | 61.5% | 60.1% | – |
| CC(C)(C)C(=O)N1CCN(C(=O)/C=C/c2ccc(C#N)cc2)C1=O | 71.4% | 71.1% | – |

| SMILES | viability at 20 µM (PC-12 [1]) | viability at 20 µM (PC-12 [2]) | other results |
| --- | --- | --- | --- |
| CC(C)(C)C(=O)N1CCN(C(=O)/C=C/c2cccc(F)c2)C1=O | 71% | 69.3% | – |
| O=C(/C=C/c1ccccc1)N1CCCCC1=O | – | – | Activity (PC-12 [2]): Active; Activity (PC-12 [3]): Active; Activity (PC-12 [4]): Active |
| CCCC(=O)N1CCN(C(=O)/C=C/c2ccc(F)cc2)C1=O | 70.2% | 69.3% | – |
| CC(=O)N1CCN(C(=O)/C=C/c2ccc(F)cc2)C1=O | 70.4% | 72.3% | – |
| CCC(=O)N1CCN(C(=O)/C=C/c2ccc(F)cc2)C1=O | 71.6% | 70.2% | – |
| CC(C)(C)C(=O)N1CCN(C(=O)/C=C/c2ccc3c(c2)OCO3)C1=O | 63.3% | 62.3% | – |
| CC(C)(C)C(=O)N1CCN(C(=O)/C=C/c2ccccc2Cl)C1=O | 70% | 69% | – |
| CC(C)(C)C(=O)N1CCN(C(=O)/C=C/c2cccc3ccccc23)C1=O | 72.3% | 71.8% | – |
| CC(C)(C)C(=O)N1CCN(C(=O)/C=C/c2ccco2)C1=O | 69.7% | 68.3% | – |
| O=C(/C=C/c1ccc(F)cc1)N1CCN(C(=O)c2cccs2)C1=O | 62.2% | 60.8% | – |
| CC(=O)N/C(=C\c1ccccc1)C(=O)N1CCN(C(=O)C(C)(C)C)C1=O | 72.7% | 71.2% | – |
| O=C(/C=C/c1ccc(C(F)(F)F)cc1)N1CCNC1=O | 67.7% | 65.3% | – |
| CC(C)(C)C(=O)N1CCN(C(=O)/C=C/c2cccs2)C1=O | 69.2% | 68.2% | – |
| CC(C)(C)C(=O)N1CCN(C(=O)/C=C/c2ccc(Cl)cc2)C1=O | 72% | 71.1% | – |
| O=C(/C=C/c1ccc(F)cc1)N1CCNC1=O | 68.6% | 69.1% | Activity (PC-12 [6]): Active |
| O=C(/C=C/c1ccccc1)N1CCCNC1=O | – | – | Activity (PC-12 [2]): Active; Activity (PC-12 [3]): Active; Activity (PC-12 [4]): Active |
| CC(C)(C)C(=O)N1CCN(C(=O)/C=C/c2c(F)cccc2Cl)C1=O | – | 71.1% | – |
| C=CC(=O)N1CCN(C(=O)/C=C/c2ccc(F)cc2)C1=O | 44% | 43.8% | Activity (PC-12 [5]): Toxic |
